Cytotoxicity data for 40 compounds are collected here from ChEMBL document CHEMBL4513216, “Probing the Open Global Health Chemical Diversity Library for Multistage-Active Starting Points for Next-Generation Antimalarials” (ACS Infect Dis, 2020).

The structures appear in SMILES notation.

This data set in a line: Toxicity liver stage against HepG2, at 10uM. Further details: test concentration 10 uM, cell line HepG2-A16-CD81EGFP. The following applies: human, HepG2-A16-CD81EGFP cells; read-out: INHIBITION
Type of data set: cell-based. An outline of the steps: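 Uninfected HepG2-A16-CD81EGFP cells, 3 × 10^3 per well, 1536-well, plated on prespotted compound at 10 μM final, parasite-free screening media added to match infected plates; puromycin 10 μM positive, DMSO 0.5% negative; run in parallel with 48 h PbLuc assay at 37 °C, 5% CO2; viability by CellTiter-Glo luminescence, normalized to controls.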
For the compound `CN1CCc2c(C#N)c(NCCCO)n3cnnc3c2C1`, the cytotoxicity at 10 µM came to 8.71%. For `Cc1nn(C)c2cn(C(C)C(=O)NCc3ccncc3)nc12` (stereo not given), the cytotoxicity at 10 µM came to 1.91%. Then `CCCNC(=O)c1cc(C(C)C)nc(N2CCCC2)n1`, with 8.77%.

For `CCn1c(NCc2ccco2)nc2c(C)nn(C)c2c1=O`, the cytotoxicity at 10 µM was found to be 2.48%. `CCSCc1nc(O)c2nnn(C3CCN(Cc4ccco4)CC3)c2n1`: the cytotoxicity at 10 µM was 8.79%. With `CN(C)C(=O)C1CN(Cc2ccccc2)CCN(S(C)(=O)=O)C1` (stereo not given) the figure was -5.43%; with `O=C(NCc1cccnc1)c1ccc2nccn2c1`, 8.08%.

With `O=C(NC1CCCCC1)N1CCCC1c1nnc2n1CCNC2` (stereo not given), the cytotoxicity at 10 µM turned out to be 14.4%. For the compound `Cc1ccnc(NC(=O)c2ccc(Cl)o2)c1`, the cytotoxicity at 10 µM worked out at 4.14%.

For `Clc1ccc(C2(NCc3noc(C4CC4)n3)CCCC2)cc1`, the cytotoxicity at 10 µM was determined as 13.3%. With `CC(C)(C)c1nnc(CN2CCN(C(=O)CC3CCCCC3)CC2)o1` the figure was 15.3%.

For `Cc1cnn(CC2CCCN2CC(=O)N(C)Cc2cnn(C)c2)c1` (stereo not given), the cytotoxicity at 10 µM amounted to 8.92%. Regarding `COCCN(Cc1ccc(F)cc1Cl)C(=O)c1cc(C)n[nH]1`, the cytotoxicity at 10 µM turned out to be 0.886%. As for `CCc1nccn1C1CCCN(C(=O)c2cncn2-c2ccccc2)C1` (stereo not given), the cytotoxicity at 10 µM came to 5.62%.

As for `COCCCNC(=O)C1CCN(CC2(O)CCC(C)CC2)CC1` (stereo not given), the cytotoxicity at 10 µM turned out to be 21.6%. As for `Cc1cc(C(=O)N2CCCS2(=O)=O)c(C)o1`, the cytotoxicity at 10 µM was -11.1%. In the case of `COc1ccc(C(=O)N2Cc3c(Cn4ccnc4)nn(C)c3C2)cc1`, the cytotoxicity at 10 µM stood at 4.89%.

Regarding `CN(CCc1cnn(C)c1)C(=O)C1COc2ccccc2C1` (stereo not given), the cytotoxicity at 10 µM was 1.33%.

As for `COCc1nc(N(C)C/C=C/c2ccccc2)c2cnn(C)c2n1`, the cytotoxicity at 10 µM was -2.21%. On to `O=C(N[C@@H]1CCNC[C@H]1O)c1ccc(-c2ccc(F)cc2)cc1`, for which the cytotoxicity at 10 µM is -6.29%. Regarding `Cc1ccc(CN2CCC3(C2)C(=O)N(CC(N)=O)c2ccccc23)s1` (stereo not given), the cytotoxicity at 10 µM came to 5.37%. Then `Cc1cccc(N2CCC(N3CCC4(CCCNC4=O)C3)CC2)c1C` (stereo not given), with -5.66%.

In the case of `CC(NCc1cn(CCC(N)=O)c2ccccc12)c1nncn1C` (stereo not given), the cytotoxicity at 10 µM came to 0.78%. With `CC1=CCN(C(=O)Nc2ccccc2N2CCOC2=O)CC1` the figure was -0.724%; with `CN1CC2(CCN(C(=O)c3ccc(-n4cccn4)cc3Cl)C2)OC1=O` (stereo not given), 4.36%. Turning to `O=C(O)c1ccc(CC2CCN(S(=O)(=O)N3CCOCC3)C2)cc1` (stereo not given), the cytotoxicity at 10 µM came out at 1.62%.

With `CCc1noc(-c2cccc(NC(=O)C(C)(C)C)c2)n1`, the cytotoxicity at 10 µM was -4.15%.

Consider `CC(=O)N(Cc1ncc(C(C)C)o1)C1CCN(CC2CCC2)C1` (stereo not given), for which the cytotoxicity at 10 µM is -11.8%. Then `CS(=O)(=O)NCC1CCCN(C(=O)COCc2ccccc2)C1` (stereo not given), with -7.59%; and `CC(O)CN1CCC(CNCc2ccccc2OC(F)(F)F)CC1` (stereo not given), with -11.6%. On to `Cn1cc(CN2CCCN(C(=O)c3cc(Cl)cn3C)CC2)cn1`, for which the cytotoxicity at 10 µM is -1.63%. As for `Cc1c(C(=O)NC(CN2CCCC2=O)c2ccccc2)cnn1C` (stereo not given), the cytotoxicity at 10 µM is -8.7%. `O=C(NCCNc1ncccn1)N(Cc1ccc(F)cc1F)C1CC1`: the cytotoxicity at 10 µM was -2.84%. Take `Cc1ccc(OCCSC2=NCCN2)cc1`: the cytotoxicity at 10 µM was -2.01%. For the compound `COCC(=O)NC1CC2(CCN(Cc3ccco3)CC2)c2ccccc21` (stereo not given), the cytotoxicity at 10 µM was determined as 5.61%. For the compound `CCOCC1CC2(CCN(C(=O)c3ccccn3)CC2)CO1` (stereo not given), the cytotoxicity at 10 µM was -3.76%. Turning to `c1cnn(Cc2nnc3n2CCCN(Cc2ccsc2)C3)c1`, the cytotoxicity at 10 µM is -0.714%. For the compound `Cc1ccc(CN2CC[C@H]3[C@@H]2CCC(=O)N3CCN2CCCC2)s1`, the cytotoxicity at 10 µM stood at 3.01%. With `COCCN1CCCC12CCN(C(=O)CC1CCCC1)CC2`, the cytotoxicity at 10 µM worked out at 5.47%. Then `Fc1cnc(N2CCCC3(CN(Cc4cccs4)CCO3)C2)nc1` (stereo not given), with 7.37%.
